# In publication PMC3924180 (Analytical chemistry, 2013):
# How the values were obtained:
# [1] = system: protein tyrosine phosphatase (PTP); assay: Single cell phosphatase activity assay; assay type: cell-based, human; conditions: BEAS-2B cells pretreated with the inhibitor; abstract
# Outline: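 BEAS-2B cells grown in KGM on glass-coverslip chambers, kept at 37 °C under warm ECB (HEPES buffer, pH 7.4). Microinjected with fluorescent phosphopeptide substrate pTS13 and laser-lysed after 60 s. Contents were electrokinetically loaded and separated by CE-LIF in borate/SDS/NaCl, pH 7.4. Dephosphorylation was taken as the […] peak area over the combined pTS13 + TS13 areas. Treated and untreated cells were compared by bootstrapping (10,000 samples).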
# [2] = system: protein tyrosine phosphatase (PTP); assay: Single cell phosphatase activity assay; assay type: cell-based, human; conditions: primary hAECs pre-incubated with the inhibitor; abstract
Compound,inhibition relative to PTP activity in untreated controls [1] [%],median PTP inhibition [2] [%]
pervanadate,76,91
[Zn+2] [Zn^2+],69,88
"O=C1C=Cc2ccccc2C1=O [1,2-naphthoquinone]",100,87
